High-throughput results: PubChem BioAssay, The Scripps Research Institute Molecular Screening Center
TCR CD3 inh = inhibitors of human TCR-CD3 interaction. actives 0.37% (n = 360,000). inhibition, % at 9.4 µM. TAMRA-labeled TCR probe fluorescence, biochemical; in the data active = inhibition above about 19%;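 note: recombinant mutant TCR 2C K166C tagged with TAMRA read by polarization; 0% = receptor in buffer alone and 100% = receptor with positive control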
rCAG RNA binder = binds r(CAG) RNA repeats; r(CAG) RNA repeat, TO-PRO-1 dye displacement fluorescence; inhibition, % at 3 µM; actives 1.3% (n = 370,000); AID 651821;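 active = inhibition above the plate cutoff, the mean of all test compounds on that plate plus 3 SD, cut at about 35% in these data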;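 note: 0% = DMSO alone and 100% = 100 µM mitoxantrone as full dye displacement; higher means more dye released from RNA so lower well fluorescence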
SIAE primary = blocks human sialic acid acetylesterase; Q9HAT2; SIAE FP-Rh probe binding, fluorescence polarization; inhibition, % at 9.66 µM; actives 0.69% (n = 370,000);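 active = inhibition above a cutoff: mean of compounds within the control limits plus 3 SD of those, cut at about 17% in these data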;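 note: 0% = plate median of compound wells and 100% = probe without SIAE protein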
Target sequence (Q9HAT2 whole entry, looked up): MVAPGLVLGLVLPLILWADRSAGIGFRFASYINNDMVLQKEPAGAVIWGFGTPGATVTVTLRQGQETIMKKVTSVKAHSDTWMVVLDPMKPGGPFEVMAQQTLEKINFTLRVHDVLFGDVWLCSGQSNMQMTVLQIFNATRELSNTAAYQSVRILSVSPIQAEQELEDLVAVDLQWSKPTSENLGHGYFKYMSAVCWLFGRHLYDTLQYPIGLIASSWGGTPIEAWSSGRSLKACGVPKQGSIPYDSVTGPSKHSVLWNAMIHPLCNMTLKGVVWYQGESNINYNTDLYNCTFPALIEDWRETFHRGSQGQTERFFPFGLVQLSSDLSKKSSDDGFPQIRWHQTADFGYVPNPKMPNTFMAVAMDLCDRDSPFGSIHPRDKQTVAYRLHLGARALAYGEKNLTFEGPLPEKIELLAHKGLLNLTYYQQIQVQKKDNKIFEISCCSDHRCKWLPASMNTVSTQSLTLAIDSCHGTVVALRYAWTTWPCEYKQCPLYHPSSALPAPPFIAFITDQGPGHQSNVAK
ABHD4 inh = inhibitors of mouse ABHD4. AID 720543. purified mABHD4, FP-Rh probe fluorescence polarization. actives 0.54% (n = 370,000). inhibition, % at 8.92 µM;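 active = inhibition exceeding the mean over every tested compound plus 3 SD, cut at about 30% in these data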;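 note: 0% = plate median of compound wells and 100% = S159A mutant with DMSO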
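system = mouse ABHD4 enzyme, wild type | medium = HEPES pH 7.0, NaCl, Pluronic buffer | also added = FP-Rh probe | incubation = Enzyme–compound pre-incubation 45 min, then probe 60 min, both 25 °C | technique = fluorescence polarization, excitation 525 nm, emission 598 nm, BODIPY TMR filters | controls = S159A mutant high control, sample median low control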
HTRA1 inhibitor = blocks human HTRA1 serine peptidase | inhibition, % at 5.96 µM | actives 0.5% (n = 340,000) | recombinant HTRA1, FP-rhodamine activity-based probe, fluorescence polarization; in the data active = inhibition above about 36%;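 note: 0% = enzyme with DMSO and 100% = wells lacking enzyme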
PRMT1 FP inh = inhibitors of human PRMT1; actives 1.3% (n = 370,000); inhibition, % at 2.79 µM; Q99873; recombinant PRMT1, activity-based probe fluorescence polarization;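 active = inhibition above about 21% made by adding two undisclosed values, limit read from the data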
PRMT1 inh conf = confirmation of human PRMT1 inhibitors; recombinant His-PRMT1, activity-based probe fluorescence polarization; inhibition, % at 2.79 µM; shares compounds with PRMT1 FP inh; actives 42% (n = 3,300);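 active = mean inhibition across replicates above the hit cutoff derived for the earlier primary screen, cut at about 22% in these data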
ABHD4 confirm = confirmation of mouse ABHD4 inhibitors; shares compounds with ABHD4 inh; purified mABHD4, FP-Rh probe fluorescence polarization; inhibition, % at 8.92 µM; actives 55% (n = 1,800); AID 720658;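 active = mean inhibition across replicates above the hit cutoff set in the primary screen, cut at about 30% in these data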;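 note: 0% = wild-type ABHD4 with DMSO and 100% = catalytically dead S159A mutant with DMSO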
SIAE confirm = confirmation of human SIAE inhibitors | shares compounds with SIAE primary | SIAE FP-Rh activity-based probe, fluorescence polarization | inhibition, % at 9.66 µM | actives 13% (n = 2,300);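 active = mean inhibition of the replicates above the hit cutoff set in the primary screen, cut at about 17% in these data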;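 note: 0% = SIAE with DMSO and probe and 100% = probe without SIAE; inhibitors lower polarization as more probe stays unbound to SIAE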
Starred values were filed as active, the others as inactive; nt = not tested or not shown. Hits are enriched below; roughly 3.5% of the tested compounds scored in any of these assays.

SMILES	TCR CD3 inh	rCAG RNA binder	SIAE primary	ABHD4 inh	HTRA1 inhibitor	PRMT1 FP inh	PRMT1 inh conf	ABHD4 confirm	SIAE confirm
Cc1ccc(/C=C2\C(=O)NC(=O)N2C)o1	0.5	0.5	19.0*	1.9	-1.2	35.5*	37.1*	nt	-0.3
CCCOc1ccc(N2C(=O)CC(N3CCN(c4ccccc4F)CC3)C2=O)cc1 (stereo not drawn)	5.0	-1.8	7.2	0.8	-9.6	2.4	nt	nt	nt
CCCCCCCCSC1=CC(=O)C(OC)=C(OC)C1=O	-5.1	4.1	20.9*	39.2*	-7.8	38.9*	87.5*	52.2*	5.5
Cc1cc(=O)oc2c(CN3CCCC3)c(O)ccc12	-8.7	5.2	11.0	-9.9	2.6	0.8	nt	nt	nt
O=c1c2c([N+](=O)[O-])cc([N+](=O)[O-])cc2sn1Cc1ccccc1	0.2	3.4	25.5*	32.3*	8.8	95.8*	96.5*	26.1	19.7*
O=Nc1c(O)n(Cc2ccccc2)c2ccccc12	-2.4	2.0	-40.2	-10.5	-31.6	-3.0	nt	nt	nt
O=C(CC1SC(=O)N(c2ccccc2)C1=O)Nc1ccccc1 (stereo not drawn)	-7.5	26.4	26.0*	1.7	-0.3	81.0*	93.2*	nt	0.9
O=C(Nc1ccc(Cl)cc1Cl)O[C@@H]1CC[C@@]23CCCN2C(=O)CCC[C@H]3C1	nt	nt	-2.9	1.4	nt	1.6	nt	nt	nt
Cc1ccc(N2C(=O)C3C4C=CC(C4)C3C2=O)cc1 (stereo not drawn)	3.7	-1.7	-0.1	-0.7	-5.3	-1.7	nt	nt	nt
O=S(=O)(/N=S1\CC=CCN1S(=O)(=O)c1ccccc1)c1ccccc1 (stereo not drawn)	-7.5	-0.3	20.0*	-4.0	-3.9	40.7*	77.5*	nt	1.8
CCOc1ccccc1NC(=O)NNC(=O)CCn1nc(C)c([N+](=O)[O-])c1C	nt	1.5	0.7	10.4	nt	0.1	nt	nt	nt
COC(=O)C1=C(C)N(Cc2ccc(C)cc2)C(=O)/C1=C\c1ccc(O)c(OC)c1	9.5	15.1	5.0	33.4*	1.1	27.3*	5.4	46.6*	nt
CCn1c(C)nc2cc(C(=O)N/N=C/c3ccc(O)c(O)c3O)ccc21	65.6*	31.9	9.3	35.2*	31.8	42.8*	43.0*	44.4*	nt
Brc1ccc(Cn2nnc(-c3ccc(N4CCOCC4)cc3)n2)cc1	nt	1.8	-10.8	2.4	nt	-0.3	nt	nt	nt
CCCCNc1ccc2c3c(cccc13)C(=O)N(CCCC)C2=O	3.6	-310.3	19.3*	52.1*	18.9	155.0*	133.3*	68.2*	18.1*
Cc1[nH]c2ccccc2c1C1=CC(=O)C=CC1=O	4.9	24.6	13.1	77.8*	31.8	95.9*	93.2*	80.7*	nt
O=C(O)CCCN1C(=O)/C(=C\c2ccco2)SC1=S	11.6	7.0	4.1	30.9*	13.4	27.9*	17.3	10.9	nt
COc1ccc2c(c1OC)C(=O)N1c3ccccc3N=C(c3ccc([N+](=O)[O-])cc3)CC21 (stereo not drawn)	3.4	2.1	21.3*	2.8	-0.7	32.1*	7.5	nt	1.5
CCOC(=O)[C@]12CCCC=C1N(CCCOC)C(=O)[C@@H]2CC(=O)N1CCC(c2ccccc2)CC1	nt	3.1	1.0	2.8	nt	3.3	nt	nt	nt
COC(=O)c1cc(-c2cc(F)cc(OC)c2)c(=O)n2c1CCC2	nt	0.4	6.1	1.4	nt	-4.1	nt	nt	nt
Cc1cc(C)n2c(Nc3ccc4c(c3)OCCO4)c(-c3ccc(C)o3)nc2n1	8.9	23.4	17.2*	17.1	3.2	31.1*	3.2	nt	3.9
Cc1cccc(NC(=O)CSc2nnc(-c3ccco3)c(-c3ccco3)n2)c1	5.5	41.8*	15.6	43.8*	25.7	42.4*	52.1*	44.1*	nt
Cc1ccc(C(=O)NCC(=O)OCc2nc3sc(C)c(C)c3c(=O)[nH]2)cc1	nt	2.6	-1.7	1.3	nt	2.9	nt	nt	nt
C=CCn1c(O)c(C2=c3ccccc3=NC2=O)c2ccccc21	3.3	21.4	27.6*	38.2*	3.2	41.8*	45.2*	44.2*	8.6
CCN=C1S/C(=C/c2cc(C)n(-c3ccc(Cl)cc3F)c2C)C(=O)N1CC	nt	nt	4.8	-11.0	nt	2.0	nt	nt	nt
SMILES	TCR CD3 inh	rCAG RNA binder	SIAE primary	ABHD4 inh	HTRA1 inhibitor	PRMT1 FP inh	PRMT1 inh conf	ABHD4 confirm	SIAE confirm
Cc1ccc(-c2ccccc2)n1-c1ccc(C(=O)O)cc1	-8.7	4.7	0.9	35.6*	-8.0	73.2*	-0.6	-7.7	nt
CCCN1C(=O)c2cccc3c(N4CCCCC4)ccc(c23)C1=O	-7.5	-18.4	19.7*	11.1	-4.2	84.2*	51.5*	nt	7.0
COc1cc(C2C3CN(C)CC=C3C(C#N)=C(N)C2(C#N)C#N)ccc1OC(C)C (stereo not drawn)	5.5	-13.3	4.3	4.0	5.4	7.5	nt	nt	nt
CCOc1cc(/C=C2\CCCc3c2nc2ccccc2c3C(=O)O)ccc1OC	16.9	-186.7	16.8	31.6*	-0.5	116.9*	-0.2	27.4	nt
O=C(NCCc1ccc(F)cc1)c1ccc2c(c1)ncn2C1CCCCC1	nt	1.4	-4.4	-3.4	nt	-2.7	nt	nt	nt
O=C(Nc1ccc(S(=O)(=O)N2CCOCC2)cc1)c1ccccc1	nt	nt	nt	nt	2.4	nt	nt	nt	nt
CCOC(=O)CC[C@H]1CC[C@]2(CCCN(C(=O)c3ccno3)C2)O1	nt	0.5	-2.5	4.5	nt	3.0	nt	nt	nt
Nc1c(S(=O)(=O)c2cccc(Cl)c2)c2nc3ccccc3nc2n1CCN1CCOCC1	1.9	1.1	-2.5	-0.4	-8.2	-2.4	nt	nt	nt
CC(C)(C)CCN1C[C@@H]2C(CNC(=O)c3cc(Cl)cc(Cl)c3)[C@@H]2C1 (stereo partly drawn)	nt	nt	-2.0	1.5	nt	-7.6	nt	nt	nt
O=C1C2C3C=CC(C3=C3CCCCC3)C2C(=O)N1c1ccccc1 (stereo not drawn)	-2.8	0.2	19.1*	1.4	-2.7	43.2*	1.6	nt	1.9
COc1ccc2[nH]c3c(c2c1)CCN1C(=O)C(CC(=O)NCCCn2ccnc2)C[C@H](C(=O)N2CCOCC2)[C@@]31CCC1CCCC1 (stereo partly drawn)	-3.0	2.7	7.0	10.3	2.2	1.2	nt	nt	nt
CNC(C)C(=O)NC(C(=O)N1CCCC1C(=O)Nc1cccc2ncccc12)C(C)C (stereo not drawn)	nt	nt	0.3	-3.4	nt	-3.8	nt	nt	nt
CC(=Nc1ccc(O)cc1)c1sc2ccccc2c1O	7.9	4.9	2.2	38.7*	9.8	26.7*	12.8	0.0	nt
CCOC(=O)C1=C(C)Nc2ccccc2N/C1=N\S(=O)(=O)c1cccc(Cl)c1	-2.9	33.5	0.6	-4.8	6.5	5.7	nt	nt	nt
